EC50 and IC50 data for 12 compounds are collected here from ChEMBL document CHEMBL4842360, “Discovery of a Bicyclic Peptidyl Pan-Ras Inhibitor” (J Med Chem, 2021).

Assay [1] deals with NCI-H358. As to the kind of experiment: Antiproliferative activity against human NCI-H358 cells incubated for 96 hrs by MTT assay. In kind it is functional, cell-based. Conditions: Homo sapiens, NCI-H358, 96 h; read-out: EC50; call rule not given here. The procedure, abridged: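 H358 cells at 5,000/well, grown overnight, treated with serially diluted peptide (0–40 μM) in 10% FBS medium for 96 h at 37 °C. MTT added for 4 h, formazan solubilized overnight in SDS-HCl, absorbance read at 570 nm.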
In general terms: Formazan colour is commonly taken as a measure of viable cells.

Assay [2] deals with NCI-H358. In words: Antiproliferative activity against human NCI-H358 cells incubated for 96 hrs by Celltiter-Glo assay. In kind it is functional, cell-based. The note with it: Homo sapiens, NCI-H358, 96 h; read-out: EC50. A general note: Cellular ATP, detected with luciferase, serves as a proxy for viable cell number.
In another assay the target is GTPase KRas (Homo sapiens, UniProt P01116, G12V). As to the kind of experiment: Inhibition of His6-tagged KRas G12V mutant (unknown origin) expressed in Escherichia coli BL21(DE3) cells assessed as reduction in Ras/GST-fused Raf RBD interaction incubated for 1 hr by HTRF assay. (In TR-FRET formats the signal depends on donor and acceptor labels being close together.)
Sequence of GTPase KRas (P01116 whole entry G12V, the tested form may be a part): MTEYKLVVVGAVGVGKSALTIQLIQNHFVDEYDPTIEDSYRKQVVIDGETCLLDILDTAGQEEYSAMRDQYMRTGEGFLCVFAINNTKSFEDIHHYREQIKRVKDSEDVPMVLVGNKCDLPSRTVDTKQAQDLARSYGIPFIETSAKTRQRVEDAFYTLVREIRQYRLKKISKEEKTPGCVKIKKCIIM

For the compound `C[C@H](NC(=O)[C@@H]1CNC(=O)c2cc3cc(c2)C(=O)N[C@H](Cc2ccc4ccccc4c2)C(=O)N[C@@H](CO)C(=O)N[C@@H](CCC(N)=O)C(=O)N[C@H](Cc2ccc4ccccc4c2)C(=O)N[C@@H](c2ccccc2)C(=O)N[C@@H](CCCCNC3=O)C(=O)N[C@H](Cc2ccccc2)C(=O)N[C@@H](C)C(=O)N[C@H](CCCNC(=N)N)C(=O)N[C@@H](CCCNC(=N)N)C(=O)N1)C(=O)N[C@H](CCCNC(=N)N)C(=O)N[C@H](Cc1ccccc1)C(=O)N[C@@H](Cc1ccc(F)cc1)C(N)=O`, the EC50 (in general, the concentration at which the effect is half-maximal) with NCI-H358 [1] was 19 µM.

In the case of `C[C@@H]1NC(=O)[C@@H](Cc2ccccc2)NC(=O)[C@@H]2CCCCNC(=O)c3cc(cc(c3)C(=O)N[C@H](Cc3ccc4ccccc4c3)C(=O)N[C@@H](CO)C(=O)N[C@@H](CC(N)=O)C(=O)N[C@H](Cc3ccc4ccccc4c3)C(=O)N[C@@H](c3ccccc3)C(=O)N2)C(=O)NC[C@@H](C(=O)N[C@@H](CCN)CC(=O)N[C@H](CCCNC(=N)N)C(=O)N[C@@H](Cc2ccccc2)C(=O)N[C@H](C)C(N)=O)NC(=O)[C@H](CCCNC(=N)N)NC(=O)[C@@H](CCCNC(=N)N)NC1=O`, the EC50 in the assay on NCI-H358 [2] was found to be 3.2 µM. The IC50 (usually the midpoint of a concentration-inhibition curve) on GTPase KRas (read-out: IC50) amounted to 510 nM.

In the case of `C[C@@H]1NC(=O)[C@@H](Cc2ccccc2)NC(=O)[C@@H]2CCCCNC(=O)c3cc(cc(c3)C(=O)N[C@H](Cc3ccc4ccccc4c3)C(=O)N[C@@H](CO)C(=O)N[C@@H](CC(N)=O)C(=O)N[C@H](Cc3ccc4ccccc4c3)C(=O)N[C@@H](c3ccccc3)C(=O)N2)C(=O)NC[C@@H](C(=O)N[C@@H](CC(N)=O)C(=O)N[C@H](CCCNC(=N)N)C(=O)N[C@@H](Cc2cccnc2)C(=O)N[C@H](C)C(N)=O)NC(=O)[C@H](CCCNC(=N)N)NC(=O)[C@@H](CCCNC(=N)N)NC1=O`, the EC50 with NCI-H358 [2] amounted to 6.6 µM. On GTPase KRas (read-out: IC50), the IC50 is 410 nM.

For the compound `C[C@@H]1NC(=O)[C@@H](Cc2ccccc2)NC(=O)[C@@H]2CCCCNC(=O)c3cc(cc(c3)C(=O)N[C@H](Cc3ccc4ccccc4c3)C(=O)N[C@@H](CO)C(=O)N[C@@H](CC(N)=O)C(=O)N[C@H](Cc3ccc4ccccc4c3)C(=O)N[C@@H](c3ccccc3)C(=O)N2)C(=O)NC[C@@H](C(=O)N[C@@H](CCC(N)=O)C(=O)N[C@H](CCCNC(=N)N)C(=O)N[C@@H](Cc2ccccc2)C(=O)N[C@H](C)C(N)=O)NC(=O)[C@H](CCCNC(=N)N)NC(=O)[C@@H](CCCNC(=N)N)NC1=O`, the 50% effective concentration (EC50) with NCI-H358 [2] is 7.5 µM. The IC50 on GTPase KRas (read-out: IC50) was determined as 230 nM.

As for `C[C@@H]1NC(=O)[C@@H](Cc2ccccc2)NC(=O)[C@@H]2CCCCNC(=O)c3cc(cc(c3)C(=O)N[C@H](Cc3ccc4ccccc4c3)C(=O)N[C@@H](CO)C(=O)N[C@@H](CC(N)=O)C(=O)N[C@H](Cc3ccc4ccccc4c3)C(=O)N[C@@H](c3ccccc3)C(=O)N2)C(=O)NC[C@@H](C(=O)N[C@@H](CCN)CC(=O)N[C@H](CCCNC(=N)N)C(=O)N[C@@H](Cc2ccc(F)cc2)C(=O)N[C@H](C)C(=O)N[C@@H](CCCCN)C(N)=O)NC(=O)[C@H](CCCNC(=N)N)NC(=O)[C@@H](CCCNC(=N)N)NC1=O`, the half-maximal effective concentration (EC50) with NCI-H358 [2] came out at 7.2 µM. The IC50 on GTPase KRas (read-out: IC50) is 890 nM.

As to `C[C@@H]1NC(=O)[C@@H](Cc2ccccc2)NC(=O)[C@@H]2CCCCNC(=O)c3cc(cc(c3)C(=O)N[C@H](Cc3ccc4ccccc4c3)C(=O)N[C@@H](CO)C(=O)N[C@@H](CC(N)=O)C(=O)N[C@H](Cc3ccc4ccccc4c3)C(=O)N[C@@H](c3ccccc3)C(=O)N2)C(=O)NC[C@@H](C(=O)N[C@@H](CC(N)=O)C(=O)N[C@H](CCCNC(=N)N)C(=O)N[C@@H](Cc2ccccc2)C(=O)N[C@H](C)C(N)=O)NC(=O)[C@H](CCCNC(=N)N)NC(=O)[C@@H](CCCNC(=N)N)NC1=O`, in the assay with NCI-H358 [2], the EC50 worked out at 8.4 µM. Also, the IC50 on GTPase KRas (read-out: IC50) worked out at 280 nM.

On to `C[C@@H]1NC(=O)[C@@H](Cc2ccccc2)NC(=O)[C@@H]2CCCCNC(=O)c3cc(cc(c3)C(=O)N[C@H](Cc3ccc4ccccc4c3)C(=O)N[C@@H](CO)C(=O)N[C@@H](CCC(N)=O)C(=O)N[C@H](Cc3ccc4ccccc4c3)C(=O)N[C@@H](c3ccccc3)C(=O)N2)C(=O)NC[C@@H](C(=O)N2CCC[C@@H]2C(=O)N[C@H](CCCNC(=N)N)C(=O)N[C@H](Cc2ccccc2)C(=O)N[C@H](Cc2ccc(O)cc2)C(N)=O)NC(=O)[C@H](CCCNC(=N)N)NC(=O)[C@@H](CCCNC(=N)N)NC1=O`, for which the concentration for half-maximal inhibition (IC50) entry at GTPase KRas is “Not Active”.

As to `C[C@@H]1NC(=O)[C@@H](Cc2ccccc2)NC(=O)[C@@H]2CCCCNC(=O)c3cc(cc(c3)C(=O)N[C@H](Cc3ccc4ccccc4c3)C(=O)N[C@@H](CO)C(=O)N[C@@H](CC(N)=O)C(=O)N[C@H](Cc3ccc4ccccc4c3)C(=O)N[C@@H](c3ccccc3)C(=O)N2)C(=O)NC[C@@H](C(=O)N[C@@H](CC(N)=O)C(=O)N[C@H](CCCNC(=N)N)C(=O)N[C@@H](Cc2ccc(F)c(F)c2)C(=O)N[C@H](C)C(N)=O)NC(=O)[C@H](CCCNC(=N)N)NC(=O)[C@@H](CCCNC(=N)N)NC1=O`, the concentration for a half-maximal effect (EC50) in the assay on NCI-H358 [2] turned out to be 4.4 µM. Further, the IC50 at GTPase KRas (read-out: IC50) was found to be 500 nM.

As to `CC(C)[C@@H](NC(=O)[C@H](CO)NC(=O)[C@H](CC(=O)O)NC(=O)[C@@H](Cc1ccc(O)cc1)NC(=O)[C@@H]1CNC(=O)c2cc3cc(c2)C(=O)N[C@H](Cc2ccc4ccccc4c2)C(=O)N[C@@H](CO)C(=O)N[C@@H](CCC(N)=O)C(=O)N[C@H](Cc2ccc4ccccc4c2)C(=O)N[C@@H](c2ccccc2)C(=O)N[C@@H](CCCCNC3=O)C(=O)N[C@H](Cc2ccccc2)C(=O)N[C@@H](C)C(=O)N[C@H](CCCNC(=N)N)C(=O)N[C@@H](CCCNC(=N)N)C(=O)N1)C(=O)N[C@@H](CCCCN)C(N)=O`, the IC50 result at GTPase KRas was “Not Active”.

As for `C[C@@H]1NC(=O)[C@@H](Cc2ccccc2)NC(=O)[C@@H]2CCCCNC(=O)c3cc(cc(c3)C(=O)N[C@H](Cc3ccc4ccccc4c3)C(=O)N[C@@H](CO)C(=O)N[C@@H](CCC(N)=O)C(=O)N[C@H](Cc3ccc4ccccc4c3)C(=O)N[C@@H](c3ccccc3)C(=O)N2)C(=O)NC[C@@H](C(=O)N2CCC[C@@H]2C(=O)N[C@H](CCCNC(=N)N)C(=O)N[C@H](Cc2ccc3ccccc3c2)C(=O)N[C@@H](CCC(=O)O)C(N)=O)NC(=O)[C@H](CCCNC(=N)N)NC(=O)[C@@H](CCCNC(=N)N)NC1=O`, at GTPase KRas, the concentration for half-maximal inhibition (IC50) result was “Not Active”.

Turning to `C[C@@H]1NC(=O)[C@@H](Cc2ccccc2)NC(=O)[C@@H]2CCCCNC(=O)c3cc(cc(c3)C(=O)N[C@H](Cc3ccc4ccccc4c3)C(=O)N[C@@H](CO)C(=O)N[C@@H](CCC(N)=O)C(=O)N[C@H](Cc3ccc4ccccc4c3)C(=O)N[C@@H](c3ccccc3)C(=O)N2)C(=O)NC[C@@H](C(=O)N[C@H](CCCCN)C(=O)N[C@@H](Cc2c[nH]cn2)C(=O)N[C@H](Cc2ccc(O)cc2)C(=O)N[C@H](CCC(=O)O)C(N)=O)NC(=O)[C@H](CCCNC(=N)N)NC(=O)[C@@H](CCCNC(=N)N)NC1=O`, the half-inhibitory concentration (IC50) entry at GTPase KRas is “Not Active”.

With `C[C@@H]1NC(=O)[C@@H](Cc2ccccc2)NC(=O)[C@@H]2CCCCNC(=O)c3cc(cc(c3)C(=O)N[C@H](Cc3ccc4ccccc4c3)C(=O)N[C@@H](CO)C(=O)N[C@@H](CC(N)=O)C(=O)N[C@H](Cc3ccc4ccccc4c3)C(=O)N[C@@H](c3ccccc3)C(=O)N2)C(=O)NC[C@@H](C(=O)N[C@@H](CCN)CC(=O)N[C@H](CCCNC(=N)N)C(=O)N[C@@H](Cc2ccc(F)cc2)C(=O)N[C@H](C)C(N)=O)NC(=O)[C@H](CCCNC(=N)N)NC(=O)[C@@H](CCCNC(=N)N)NC1=O`, the EC50 with NCI-H358 [2] stood at 6 µM. Moreover, the 50% inhibitory concentration (IC50) at GTPase KRas (read-out: IC50) came to 700 nM.
